Data reported in ChEMBL document CHEMBL1154210, “Reversal of fluconazole resistance by sulfated sterols from the marine sponge Topsentia sp” (J Nat Prod, 2009).
Activity calls are given as the source filed them. The calls are words filed in the database; no cut-off is given here.

What was measured:
[1] = tested on: Plasmodium falciparum; test: Antiprotozoal activity Plasmodium falciparum W2; format: functional, organism-based
[2] = tested on: Saccharomyces cerevisiae; test: Antimicrobial activity against azole-resistant Saccharomyces cerevisiae expressing null pump at 13 uM after 40 to 48 hrs in presence of fluconazole; format: functional
Outline: (§1)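 S. cerevisiae strains (MDR1-overexpressing or null pump) inoculated in YPD at 1 × 10^4 CFU/mL final into saline-diluted samples. Fluconazole in DMSO at ~1/10th its IC50, with DMSO-only duplicates. Absorbance at 630 nm read before and after 40–48 h at 30 °C. Checkerboard IC50s combined into FIC (combination/alone ratios summed).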

[3] = tested on: Pichia kudriavzevii; test: Antimicrobial activity against Candida Krusei; format: functional, organism-based
[4] = tested on: Nakaseomyces glabratus; test: Antimicrobial activity against Candida glabrata; format: functional, organism-based
[5] = tested on: Candida albicans; test: Antimicrobial activity against fluconazole-resistant Candida albicans 1758 over expressing MDR1 at 194 uM ater 24 hrs in presence of fluconazole; format: functional
Outline: (§2)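 Broth microdilution in YPD with C. albicans inoculum at 1 × 10^4 CFU/mL final; samples diluted in 0.9% saline. Fluconazole in DMSO at ~1/3rd its IC50, with DMSO-only duplicates. OD 630 nm read before and after 37 °C for 24 h. A checkerboard of sample × fluconazole gave FIC = sum of combination/alone IC50 ratios for each agent.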

[6] = tested on: Saccharomyces cerevisiae; test: Antimicrobial activity against azole-resistant Saccharomyces cerevisiae expressing CDR1 efflux pump at 13 uM after 40 to 48 hrs in presence of fluconazole; format: functional
Outline: (§3)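 Checkerboard combination in S. cerevisiae CDR1 efflux pump strain: compound diluted in 0.9% saline, crossed with FLU (in DMSO) over all concentration pairs; inoculum in YPD broth at 1 × 10^4 CFU/mL; incubated 30 °C for 40–48 h; growth read at 630 nm before and after incubation. FIC = (IC50 combined/IC50 alone) summed for compound and FLU.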

[7] = tested on: Plasmodium falciparum; test: Antiprotozoal activity Plasmodium falciparum D6; format: functional, organism-based
[8] = tested on: Candida albicans; test: Antimicrobial activity against fluconazole-resistant Candida albicans isolate 17 at 13 uM ater 24 hrs in presence of fluconazole; format: functional
Outline: (§4)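 C. albicans isolates #1 and #17 in YPD at 1 × 10^4 CFU/mL final with saline-diluted samples plus fluconazole (DMSO) at ~1/3rd its IC50. 630 nm readings taken before and after 24 h at 37 °C. FIC was derived from checkerboard IC50s of each agent alone and in combination.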

[9] = tested on: Candida albicans; test: Antimicrobial activity against fluconazole-susceptible Candida albicans isolate 1 at 13 uM ater 24 hrs in presence of fluconazole; format: functional; outline: as §4
[10] = tested on: Saccharomyces cerevisiae; test: Antimicrobial activity against azole-resistant Saccharomyces cerevisiae expressing MDR1 at 13 uM after 40 to 48 hrs in presence of fluconazole; format: functional; outline: as §1
[11] = tested on: Vero; test: Cytotoxicity against african green monkey Vero cells at 9.25 uM after 48 hrs by neutral red assay; format: cell-based; details: chlorocebus sabaeus
[12] = tested on: Leishmania donovani; test: Antiprotozoal activity Leishmania donovani by Alamar blue assay; format: functional, organism-based
[13] = tested on: Cryptococcus neoformans; test: Antimicrobial activity against Cryptococcus neoformans; format: functional, organism-based
[14] = tested on: Staphylococcus aureus; test: Antimicrobial activity against methicillin resistant Staphylococcus aureus; format: functional, organism-based
[15] = tested on: Candida albicans; test: Antimicrobial activity against Fluconazole susceptible Candida albicans 1587 at 194 uM ater 24 hrs in presence of fluconazole; format: functional; outline: as §2
[16] = tested on: Mycobacterium intracellulare; test: Antimicrobial activity against Mycobacterium intracellular; format: functional, organism-based
[17] = tested on: Saccharomyces cerevisiae; test: Antimicrobial activity against azole-resistant Saccharomyces cerevisiae expressing null pump at 26 uM after 40 to 48 hrs in presence of fluconazole; format: functional; outline: as §1
[18] = tested on: Candida albicans; test: Antimicrobial activity against fluconazole-resistant Candida albicans 1758 over expressing MDR1 at 5.7 uM ater 24 hrs in presence of fluconazole; format: functional; outline: as §2
[19] = tested on: Candida albicans; test: Antimicrobial activity against Fluconazole susceptible Candida albicans 1587 at 5.7 uM ater 24 hrs in presence of fluconazole; format: functional; outline: as §2
[20] = tested on: Saccharomyces cerevisiae; test: Antimicrobial activity against azole-resistant Saccharomyces cerevisiae expressing CDR1 efflux pump at 26 uM after 40 to 48 hrs in presence of fluconazole; format: functional; outline: as §3
[21] = tested on: Candida albicans; test: Antimicrobial activity against fluconazole-susceptible Candida albicans isolate 1 at 26 uM ater 24 hrs in presence of fluconazole; format: functional; outline: as §4
[22] = tested on: Candida albicans; test: Antimicrobial activity against fluconazole-resistant Candida albicans isolate 17 at 26 uM ater 24 hrs in presence of fluconazole; format: functional; outline: as §4
[23] = tested on: Saccharomyces cerevisiae; test: Antimicrobial activity against azole-resistant Saccharomyces cerevisiae expressing MDR1 at 26 uM after 40 to 48 hrs in presence of fluconazole; format: functional; outline: as §1
[24] = tested on: Vero; test: Cytotoxicity against african green monkey Vero cells at 11.2 uM after 48 hrs by neutral red assay; format: cell-based; details: chlorocebus sabaeus
[25] = tested on: Candida albicans; test: Antimicrobial activity against fluconazole-resistant Candida albicans 1758 over expressing MDR1 at 189 uM ater 24 hrs in presence of fluconazole; format: functional; outline: as §2
[26] = tested on: Vero; test: Cytotoxicity against african green monkey Vero cells at 9 uM after 48 hrs by neutral red assay; format: cell-based; details: chlorocebus sabaeus
[27] = tested on: Candida albicans; test: Antimicrobial activity against fluconazole-susceptible Candida albicans 1587 at 189 uM ater 24 hrs in presence of fluconazole; format: functional; outline: as §2

With C=C(CC[C@](C)(O)[C@H]1[C@@H](O)C[C@H]2[C@@H]3CCc4cc(OS(=O)(=O)[O-])ccc4[C@H]3CC[C@@]21C)C(C)C.[Na+] the Activity [1] was “inactive”, the “fractional inhibitory concentration index (FICI)” value [2] was 0.75 and the Activity [3] was “inactive”. For the same compound, the Activity [4] was “inactive”, the “fractional inhibitory concentration index (FICI)” value [5] was 0.2 and the “fractional inhibitory concentration index (FICI)” value [6] was 1.34. For the same compound, the Activity [7] was “inactive”, the “fractional inhibitory concentration index (FICI)” value [8] was 1.8 and the “fractional inhibitory concentration index (FICI)” value [9] was 1.7. For the same compound, the “fractional inhibitory concentration index (FICI)” value [10] was 0.15, the Activity [11] was “Non-toxic” and the Activity [12] was “inactive”. The Activity [13] was “inactive”, the Activity [14] was “inactive” and the “fractional inhibitory concentration index (FICI)” value [15] was 1.6. The Activity [16] was “inactive”.

In the case of CC(C)[C@@H]1OC(=O)[C@@H](Cc2ccccc2)N(C)C(=O)[C@H](C(C)C)OC(=O)[C@@H](Cc2ccccc2)N(C)C(=O)[C@H](C(C)C)OC(=O)[C@@H](Cc2ccccc2)N(C)C1=O [BEAUVERICIN], the “fractional inhibitory concentration index (FICI)” value [17] is reported as 3.38, the “fractional inhibitory concentration index (FICI)” value [18] is reported as 2.8 and the “fractional inhibitory concentration index (FICI)” value [19] is reported as 0.5. The “fractional inhibitory concentration index (FICI)” value [20] was 0.04, the “fractional inhibitory concentration index (FICI)” value [21] was 0.5 and the “fractional inhibitory concentration index (FICI)” value [22] was 0.7. The “fractional inhibitory concentration index (FICI)” value [23] was 2.28.

In the case of C/C=C(\CC[C@](C)(O)[C@H]1[C@@H](O)C[C@H]2[C@@H]3CCc4cc(O)ccc4[C@H]3CC[C@@]21C)C(C)C [GEODISTEROL], the Activity [1] is reported as “inactive”, the Activity [3] is reported as “inactive” and the Activity [4] is reported as “inactive”. The Activity [24] was “Non-toxic”, the Activity [7] was “inactive” and the Activity [12] was “inactive”. The Activity [13] was “inactive”, the Activity [14] was “inactive” and the Activity [16] was “inactive”.

With C/C=C(\CC[C@](C)(O)[C@H]1[C@@H](O)C[C@H]2[C@@H]3CCc4cc(OS(=O)(=O)[O-])ccc4[C@H]3CC[C@@]21C)C(C)C.[Na+] the Activity [1] was “inactive”, the “fractional inhibitory concentration index (FICI)” value [2] was 1.1 and the “fractional inhibitory concentration index (FICI)” value [25] was 0.2. The Activity [3] was “inactive”, the Activity [4] was “inactive” and the “fractional inhibitory concentration index (FICI)” value [6] was 1.04. For the same compound, the Activity [26] was “Non-toxic”, the Activity [7] was “inactive” and the “fractional inhibitory concentration index (FICI)” value [27] was 1.7. For the same compound, the “fractional inhibitory concentration index (FICI)” value [8] was 1.3, the “fractional inhibitory concentration index (FICI)” value [9] was 1.5 and the “fractional inhibitory concentration index (FICI)” value [10] was 0.08. For the same compound, the Activity [12] was “inactive”, the Activity [13] was “inactive” and the Activity [14] was “inactive”. The Activity [16] was “inactive”.
